Results on 18 compounds are retold here after ChEMBL document CHEMBL1140447, “Synthesis and antimuscarinic properties of quinuclidin-3-yl 1,2,3,4-tetrahydroisoquinoline-2-carboxylate derivatives as novel muscarinic receptor antagonists” (J Med Chem, 2005).

The test system of experiment [1] is Rattus norvegicus. Nature of the experiment: Intravenous dose required to inhibit oxotremorine induced salivary secretion in urethane ([…] i.p.) anesthetized male wistar rats. Format: functional. As to conditions: for ED50: Rattus norvegicus, read-out: ID50 (the source's name).
The subject of experiment [2] is Rattus norvegicus. The experiment is described as follows: Intravenous dose required to inhibit rhythmic contraction of urinary bladder in urethane (1.0 g/kg s.c.) anesthetized female wistar rats. The experiment is classed as functional. The method in brief:
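Each rat received escalating intravenous doses, giving a dose–response curve per animal. The fall in intravesical pressure was read 5–10 min after each dose. ED30 is the dose that cut peak intravesical pressure by 30%. Values are means ± SEM.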

Experiment [3] concerns the target T1, Muscarinic acetylcholine receptor M2 (Rattus norvegicus, UniProt P10980).
T1 sequence (P10980 whole entry): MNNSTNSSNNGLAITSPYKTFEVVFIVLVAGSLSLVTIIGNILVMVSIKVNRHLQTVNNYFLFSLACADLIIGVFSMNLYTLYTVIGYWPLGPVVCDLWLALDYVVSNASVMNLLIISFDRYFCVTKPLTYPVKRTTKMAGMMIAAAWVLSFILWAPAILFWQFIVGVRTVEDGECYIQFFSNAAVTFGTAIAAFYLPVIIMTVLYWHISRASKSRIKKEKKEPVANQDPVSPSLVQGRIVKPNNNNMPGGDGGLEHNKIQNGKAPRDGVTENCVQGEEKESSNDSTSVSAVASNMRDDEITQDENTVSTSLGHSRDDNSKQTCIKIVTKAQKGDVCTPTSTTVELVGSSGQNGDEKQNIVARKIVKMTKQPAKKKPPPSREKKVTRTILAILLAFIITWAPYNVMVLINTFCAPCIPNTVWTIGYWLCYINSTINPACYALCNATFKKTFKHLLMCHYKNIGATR
Nature of the experiment: Binding affinity for rat heart muscarinic acetylcholine receptor M2 using [3H]quinuclidinyl benzilate.

For experiment [4], the species on record is Rattus norvegicus. Nature of the experiment: Selectivity index calculated as ID50/ED30.
Experiment [5] relates to Rattus norvegicus. Nature of the experiment: M2 antagonism measured as effect (i.v.) on oxotremorine induced bradycardia in pithed rats. Format: functional. The essentials: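 Bradycardia was evoked in pithed rats by an iv oxotremorine dose–response challenge, with compounds given 15 min beforehand. DR10 is the compound dose that shifts the oxotremorine curve 10-fold to the right. Values are reported with 95% confidence limits.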

Experiment [6] deals with Rattus norvegicus. Nature of the experiment: M1 antagonism measured as effect (i.v.) on McN-A343 induced pressor response in pithed rats. The experiment is classed as functional. As to conditions: iv, read-out: ID50 (the source's name). The essentials: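 Compounds were given iv 15 min before McN-A343 (3 μmol/kg iv) in pithed rats, with the pressor response recorded.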

[7] abbreviates: Rattus norvegicus, read-out: ED30.

Several values for one entry are separate records, joined by “and”; a condition that tells them apart may be missing. Equal entries are not always repeated.

A word on the Ki: it is a measure of affinity in units of concentration, obtained from inhibition or displacement. Low readings indicate a stronger hold on the target, high ones a looser hold on the target. Consider `O=C(O[C@H]1CN2CCC1CC2)N1CCc2ccccc2[C@H]1c1ccccc1`, for which, in the experiment with Rattus norvegicus [1], the ED50 worked out at 0.12 mg/kg. Also, the ED30 with Rattus norvegicus [2] (setting [7]) worked out at 0.036 mg/kg. Besides, the affinity in experiment [3] corresponds to a Ki of 8.7 nM.
As for `O=C(NC(c1ccccc1)c1ccccc1)OC1CN2CCC1CC2` (configuration not stated), the Ki in experiment [3] was 6.8 nM.
Turning to `O=C(O[C@H]1CN2CCC1CC2)N1CC(O)c2ccccc2C1c1ccccc1` (some centres not stated), the Ki in experiment [3] was 1800 nM and 480 nM.
As to `O=C(O[C@H]1CN2CCC1CC2)N1Cc2ccccc2C(c2ccccc2)C1` (some centres not stated), the Ki in experiment [3] is over 1000 nM.
Take `O=C(O[C@H]1CN2CCC1CC2)N1Cc2ccccc2C1c1ccccc1` (some centres not stated): the affinity in experiment [3] corresponds to a Ki of 440 nM.
As to `O=C(O[C@H]1CN2CCC1CC2)N1CCc2ccccc2C1c1cccs1` (some centres not stated), the Ki in experiment [3] was 13 nM and 93 nM.
In the case of `O=C(O[C@H]1CN2CCC1CC2)N1CCc2ccccc2C1C1CCCCC1` (some centres not stated), the Ki in experiment [3] was 22 nM and 39 nM.
On the same count and under the same terms, with `O=C(O[C@H]1CN2CCC1CC2)N1CCc2ccccc2C1c1ccccc1` (some centres not stated) the figure was 28 nM; with `O=C(O[C@@H]1CN2CCC1CC2)N1CCc2ccccc2[C@H]1c1ccccc1`, 1600 nM; with `O=C(O[C@@H]1CN2CCC1CC2)N1CCc2ccccc2[C@@H]1c1ccccc1`, 3500 nM.
In the case of `O=C(O[C@H]1CN2CCC1CC2)N1C[C@H](O)c2ccccc2[C@H]1c1ccccc1`, the affinity in experiment [3] corresponds to a Ki of 1700 nM. Compared with the last compound, the Ki is about 2.1-fold lower.
`O=C(O[C@H]1CN2CCC1CC2)N1C[C@@H](O)c2ccccc2[C@@H]1c1ccccc1` came in with a Ki in experiment [3] of 850 nM.
Take `O=C(O[C@H]1CN2CCC1CC2)N1CCc2ccccc2C1c1ccsc1` (single isomer, unassigned; 12a): the ED50 in the experiment with Rattus norvegicus [1] stood at 0.11 mg/kg. Also, in the experiment on Rattus norvegicus [2] (setting [7]), the ED30 amounted to 0.016 mg/kg. Besides, in experiment [3], the affinity corresponds to a Ki of 15 nM.
Regarding `O=C(O[C@H]1CN2CCC1CC2)N1CCc2ccccc2C1c1ccsc1` (single isomer, unassigned; 12b), the ED50 with Rattus norvegicus [1] is 1.3 mg/kg. Further, the ED30 with Rattus norvegicus [2] (setting [7]) came out at 0.24 mg/kg. For the same compound, the Ki in experiment [3] was 110 nM.
In the case of `NC(=O)C(c1ccccc1)(c1ccccc1)[C@@H]1CCN(CCc2ccc3c(c2)CCO3)C1` [DARIFENACIN], in the experiment on Rattus norvegicus [1], the ED50 worked out at 0.11 mg/kg. In addition, the ED30 with Rattus norvegicus [2] (setting [7]) is 0.058 mg/kg. The Selectivity index in the experiment listed under Rattus norvegicus [4] is reported as 1.9.
For `CCN(CC)CC#CCOC(=O)C(O)(c1ccccc1)C1CCCCC1` (configuration not stated) [OXYBUTYNIN], in the experiment with Rattus norvegicus [5], the DR10 is 1.6 mg/kg. The compound further yielded an ID50 in the experiment on Rattus norvegicus [1] of 0.17 mg/kg. For the same compound, the ED50 is 0.17 mg/kg in the experiment with Rattus norvegicus [1] and 1.1 mg/kg in the experiment with Rattus norvegicus [6]. The ED30 in the experiment with Rattus norvegicus [2] and in the experiment with Rattus norvegicus [2] (setting [7]) was 0.2 mg/kg in each case.
Turning to `O=C(O[C@H]1CN2CCC1CC2)N1CCc2ccccc2[C@@H]1c1ccccc1` [SOLIFENACIN], the DR10 in the experiment with Rattus norvegicus [5] stood at 4.2 mg/kg. Moreover, the results for the ED50 with Rattus norvegicus [1] and with Rattus norvegicus [6] were 2.1 mg/kg and 2.8 mg/kg, respectively. For the same compound, the ED30 with Rattus norvegicus [2] (setting [7]) was 0.18 mg/kg. For the same compound, the Ki in experiment [3] was found to be 120 nM.
For the compound `Cc1ccc(O)c([C@H](CCN(C(C)C)C(C)C)c2ccccc2)c1` [TOLTERODINE], the ED50 in the experiment with Rattus norvegicus [1] amounted to 0.26 mg/kg. Further, the ED30 in the experiment on Rattus norvegicus [2] (setting [7]) worked out at 0.06 mg/kg. Also, the Selectivity index in the experiment filed under Rattus norvegicus [4] was 4.3.
